Article PMC3667888 (Channels, 2013)
Residue numbers refer to the chain shown, from its start. pKd: −log10 of the molar value.

Assays:
Format in all cases: cell-based
[1] = target: T1, Kv4.2 K318R mutant channels (co-injected with KChIP1b) (Rattus norvegicus, UniProt Q63881, K318R); experiment: Two-electrode voltage clamp, K318R mutant Kv4.2/KChIP1b in Xenopus oocytes; conditions: 10 µM AA, 10 min
T1 sequence (Q63881 1-630 K318R): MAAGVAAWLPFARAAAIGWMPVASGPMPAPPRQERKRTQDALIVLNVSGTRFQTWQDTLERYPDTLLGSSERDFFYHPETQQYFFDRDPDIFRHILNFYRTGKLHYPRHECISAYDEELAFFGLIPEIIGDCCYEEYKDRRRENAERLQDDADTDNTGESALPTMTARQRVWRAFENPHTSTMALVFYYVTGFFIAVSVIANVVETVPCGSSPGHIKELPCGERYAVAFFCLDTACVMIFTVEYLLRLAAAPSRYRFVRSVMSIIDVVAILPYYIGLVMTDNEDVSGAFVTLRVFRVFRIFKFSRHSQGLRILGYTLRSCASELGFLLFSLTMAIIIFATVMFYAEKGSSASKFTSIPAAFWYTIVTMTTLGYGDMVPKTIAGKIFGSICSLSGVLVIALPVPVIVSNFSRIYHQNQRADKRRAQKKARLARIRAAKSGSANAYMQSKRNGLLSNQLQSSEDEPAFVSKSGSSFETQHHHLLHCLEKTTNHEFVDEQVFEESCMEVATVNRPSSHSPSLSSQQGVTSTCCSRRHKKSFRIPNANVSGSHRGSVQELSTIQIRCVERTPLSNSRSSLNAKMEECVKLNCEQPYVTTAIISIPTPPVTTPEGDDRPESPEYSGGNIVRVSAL
Summary of the method: (§1)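 Rat Kv4.2 (WT or QuikChange mutant) RNA co-injected equimolar with KChIP1b, 5–10 ng/oocyte, into Xenopus oocytes held 1–5 d at 17–19 °C. Two-electrode voltage clamp at room temperature in perfused Na/K methanesulfonate HEPES saline, pH 7.4–7.5, with P/−4 or P/−6 leak subtraction. Peak current at +40 mV (from −90 mV) after 10 min of 10 μM AA is expressed relative to pre-AA current. Mean ± SE, n = cells.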

[2] = target: T2, Kv4.2 R311Q mutant channels (co-injected with KChIP1b) (Rattus norvegicus, UniProt Q63881, R311Q); experiment: Two-electrode voltage clamp, R311Q mutant Kv4.2/KChIP1b in Xenopus oocytes; conditions: 10 µM AA, 10 min
T2 sequence (Q63881 1-630 R311Q): T1 sequence (Q63881 1-630 K318R) with R311Q, R318K

[3] = test system: Kv1.2/Kv2.1 chimeric channel; experiment: Two-electrode voltage clamp of Kv1.2/2.1 chimera K+ currents in Xenopus oocytes; conditions: 10 µM AA
[4] = target: T3, wild-type Kv4.2/KChIP1b channels (Rattus norvegicus, UniProt Q63881)
T3 sequence (Q63881 1-630): T1 sequence (Q63881 1-630 K318R) with R318K
Summary of the method: as §1

inhibition of peak K+ current by AA, effect of mutation [1]: preserved the strong inhibition by AA | V1/2 of conductance-voltage curve with AA ([4]; 10 µM AA, WT): −13.4 mV | rightward shift in V1/2 of the conductance-voltage relationship in the presence of AA ([4]; 10 µM AA, WT): +7 mV | slope factor (k) of Boltzmann fit with AA ([4]; 10 µM AA, WT): 12.1 | decrease in Kv4.2 currents ([4]; 10 µM AA, n = 3, same batch of oocytes as Kv1.2/2.1, +40 mV test potential): 30.7 ± 1.8% | pKd ([4]; fitted Kd for AA inhibition of peak current, Hill equation, nH = 1, +40 mV, 1 to 300 µM AA, WT): 4.68 | inhibition at 10 µM ([4]; read-out: inhibition of the peak K+ current): 30%
Structure (SMILES): CCCCC/C=C\C/C=C\C/C=C\C/C=C\CCCC(=O)O [AA, arachidonic acid]
inhibition of peak K+ current by AA, effect of mutation [2]: did not significantly disrupt the inhibitory effects of AA | modulation of Kv1.2/2.1 K+ currents by AA [3]: not modulated by AA | increase in current ([3]; n = 8, +110 mV test potential): 1.1 ± 2.1%
